Compound activity from PubChem.
A selection: hits, their analogues and other compounds. The true share with any hit is near 3.1%.
PP5 inh = PP5 phosphatase inhibitors, primary screen, biochemical, fluorescence; Serine/threonine-protein phosphatase 5 (Homo sapiens), P53041; purified PP5c, OMFP substrate fluorescence; inhibition, % at 6.7 µM; 320,000 tested, 0.18% active;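 active = inhibition above the campaign's mean inhibition across all tested compounds plus 3 SD, cut at about 9.5% in these data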;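 note: 0% = DMSO only and 100% = 100 µM cantharidin control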
PP1 inh = PP1-alpha phosphatase inhibitors, primary screen, counter-screen for PP5 inhibitor project, biochemical, fluorescence, OMFP substrate, single point; Serine/threonine-protein phosphatase PP1-alpha catalytic subunit (Homo sapiens), P62136; purified PP1alpha; inhibition, % at 6.7 µM; 320,000 tested, 0.9% active;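 active = inhibition above the mean inhibition of all tested compounds plus 3 SD, computed separately for each screening campaign, cut at about 15% in these data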
Target sequence (P62136 whole entry, looked up): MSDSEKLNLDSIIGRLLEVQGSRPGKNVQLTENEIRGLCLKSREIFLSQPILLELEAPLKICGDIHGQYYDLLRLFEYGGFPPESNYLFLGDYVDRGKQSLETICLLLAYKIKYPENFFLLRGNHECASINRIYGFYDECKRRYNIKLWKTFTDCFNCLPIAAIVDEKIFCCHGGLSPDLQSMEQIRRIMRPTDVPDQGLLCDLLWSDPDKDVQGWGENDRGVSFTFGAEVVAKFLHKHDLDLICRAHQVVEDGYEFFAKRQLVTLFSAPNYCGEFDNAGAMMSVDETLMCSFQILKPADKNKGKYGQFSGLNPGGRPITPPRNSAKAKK
Myeloid diff MLP = induction of myeloid progenitor differentiation, primary screen, cell-based, flow cytometry, MLPCN library | ER-HoxA9 myeloid progenitors, lysozyme-GFP differentiation | calls only at 10 µM | 360,000 tested, 1% active;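 active = normalized GFP-positive differentiation at or above the plate's own cutoff, the solvent-only control mean plus 3 SD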;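 note: cells exposed to compound for four days before flow analysis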
CTSL1 counter = Fasciola hepatica cathepsin L1 inhibitors, primary screen, counter-screen for PFM18AAP inhibitor project, biochemical, QFRET, fluorogenic peptide substrate; recombinant F. hepatica cathepsin L1, Z-Leu-Arg-MCA fluorescence; inhibition, % at 5.96 µM; 300,000 tested, 0.49% active; AID 1906, 2009;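 active = inhibition above the mean of all tested compounds plus 3 SD, set per screening campaign, cut at about 17% in these data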;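 note: 0% = plate median of test compound wells and 100% = 1 µM Z-Phe-Ala-diazomethylketone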
core dimer inh = inhibitors of HCV core protein dimerization, primary screen, biochemical, TR-FRET, high-throughput; inhibition, % at 5 µM; 300,000 tested, 0.33% active; TR-FRET GST/Flag-core106 dimerization, 1536-well; AID 1899, 2009;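 active = inhibition above the mean of all tested compounds plus 3 SD, set per screening campaign, cut at about 45% in these data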
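Material: GST/Flag-tagged HCV core106 proteins. Incubation: 4 h, 22.5 °C incubation. Read-out basis: inhibition (%) from 671 over 617 nm ratio. Measured by: TR-FRET, excitation 340 nm, emission 617 and 671 nm.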
NadD inh = inhibitors of S. aureus NadD, primary screen, biochemical, colorimetric, uHTS | Nicotinate-nucleotide adenylyltransferase NadD (Staphylococcus aureus N315) | purified NadD enzyme, colorimetric absorbance read-out | inhibition, % at 20 µM | 360,000 tested, 0.78% active | AID 602399, 2012; in the data active = inhibition above about 26%
PP1 confirm = PP1 phosphatase inhibitors, confirmation, biochemical, fluorescence, OMFP substrate, triplicate | 1,900 tested, 52% active | purified PP1alpha | AID 2358, 2010 | shares compounds with PP1 inh | inhibition, % at 6.7 µM;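 active = mean PP1 inhibition above a set limit taken from the earlier primary screen, cut at about 15% in these data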
PP5 counter = PP5 phosphatase inhibition by PP1 hits, confirmation, counter-screen for PP1 inhibitor project, biochemical, fluorescence, triplicate; shares compounds with PP1 inh; purified PP5c, OMFP fluorescence; inhibition, % at 6.7 µM; 1,900 tested, 4% active;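 active = mean PP5 inhibition over triplicate wells above about 9.5% taken from the earlier PP1 screen, limit read from the data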
* hit, by the source's call; i = inactive; ? = inconclusive; . = not tested or not shown.

SMILES	PP5 inh	PP1 inh	Myeloid diff MLP	CTSL1 counter	core dimer inh	NadD inh	PP1 confirm	PP5 counter
CN(C)c1ccc(-c2cc(O)c3ncccc3c2)cc1	1	21*	?	.	.	14	21*	-4
O=C1/C(=C/C=C/c2ccco2)SC(=S)N1c1ccc(O)cc1	-1	38*	i	0	74*	25	6	-2
O=C(NCCCn1ccnc1)/C(=C\c1ccc(Br)cc1)NC(=O)c1ccccc1F	0	1	i	0	-1	-4	.	.
COc1ccccc1NC(=O)OC(C)c1ccc(Cl)cc1 (stereo not given)	1	5	i	0	-17	-6	.	.
CCC(=O)NC(c1ccc(C)cc1)c1cc([N+](=O)[O-])c2cccnc2c1O (stereo not given)	1	39*	i	7	-11	16	12	12*
Cn1cc(C(=O)N/N=C/c2c(O)ccc3ccccc23)ccc1=O	-1	27*	.	1	-4	7	29*	-3
CCOC(=O)c1c(NC(=O)/C=C/C(=O)O)sc(C)c1-c1ccc(C(C)(C)C)cc1	1	18*	i	6	20	12	18*	0
C#CCOCCOCCOCCNc1nc(N2CCN(C(=O)CCCCCCCCCCNC(=O)[C@H](CCCCN)n3cc(C)nn3)CC2)nc(N2CCN(C(=O)CCCCCCCCCCNC(=O)[C@H](CCCN=C(N)N)n3cc(C[C@@H](C)CC)nn3)CC2)n1	5	53*	.	-4	-14	.	50*	0
N=c1c(C(=O)NCc2ccco2)cc2c(=O)n3ccccc3nc2n1Cc1ccc(Cl)cc1	4	18*	i	10	67*	26	7	-1
C/C(CC(=O)Nc1c(C)cc(C)cc1C)=N\NC(=O)Cc1ccccc1	1	-5	.	-4	8	-1	.	.
CC(C)=CCC[C@](C)(O[C@@H]1O[C@H](CO[C@@H]2OC[C@@H](O)[C@H](O)[C@H]2O)[C@@H](O)[C@H](O)[C@H]1O)C1CC[C@]2(C)C1[C@H](O)CC1[C@@]3(C)CC[C@H](O[C@@H]4O[C@H](CO)[C@@H](O)[C@H](O)[C@H]4O)C(C)(C)C3CC[C@]12C (stereo not given in full)	.	.	i	.	.	-10	.	.
O=C(O)c1cc(-c2cccs2)nn1-c1ccc(F)cc1	0	19*	i	0	4	4	18*	-2
CCOc1ccc(-c2cc(C(=O)N3CCN(c4ccccn4)CC3)c3ccccc3n2)cc1	1	-5	?	-4	8	-4	.	.
CC(C)C[C@H](NC(=O)c1[nH]cnc1C(=O)N[C@@H](Cc1ccccc1)C(=O)OC(C)(C)C)C(=O)OC(C)(C)C	7	5	i	8	-5	9	.	.
COc1cnc(-c2ccccn2)nc1Oc1cccc(C(F)(F)F)c1	4	46*	i	2	9	3	46*	1
O=C1CC2CCCC(C1)S2=O (stereo not given)	.	.	i	.	.	-2	.	.
N#Cc1cccnc1N1CCN(C(=O)c2ccc3c(c2)S(=O)(=O)c2ccccc2C3=O)CC1	1	2	i	1	6	0	.	.
C=C(C)C(=O)Nc1cccc(C2=NOC3(C2)C[C@@H](C(N)=O)N(C(=O)c2ccc(OC)cc2)C3)c1 (stereo not given in full)	0	18*	i	-2	-110	-10	7	-1
Cn1cnnc1SC/C(O)=C(\C#N)c1nc2ccccc2[nH]1	2	-4	i	-1	1	-4	.	.
CCC1(c2ccccc2)NC(=O)N(CC(=O)Nc2ccc(S(N)(=O)=O)cc2)C1=O (stereo not given)	1	-3	i	7	2	7	.	.
